These results are taken from ChEMBL document CHEMBL3822400, “New structure-activity relationships of N-acetamide substituted pyrazolopyrimidines as pharmacological ligands of TSPO” (Bioorg Med Chem Lett, 2016).

Chain of Translocator protein (P16257 whole entry, looked up): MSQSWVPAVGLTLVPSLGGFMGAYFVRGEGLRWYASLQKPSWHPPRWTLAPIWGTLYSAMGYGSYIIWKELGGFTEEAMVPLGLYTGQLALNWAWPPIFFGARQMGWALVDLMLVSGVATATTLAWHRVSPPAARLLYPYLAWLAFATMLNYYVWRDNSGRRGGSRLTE

The first series addresses Translocator protein (Rattus norvegicus, UniProt P16257). As to the kind of experiment: Displacement of [3H]-PK11195 from TSPO in rat C6 cell lysate after 2 hrs by liquid scintillation counting. It counts as cell-free.
Details: not given
(In general: Displacement assays read how much labelled ligand stays bound in the presence of the test substance.)
By Ki is commonly meant the equilibrium dissociation constant of an inhibitor or competing ligand from its target. High values mean a looser hold on the target, low ones a stronger hold on the target. `CCc1cc(CC)n2nc(-c3ccc(OC)cc3)c(CC(=O)N(CC)c3ccccc3)c2n1` came in with a Ki of 0.28 nM.

`CCc1cc(CC)n2nc(-c3ccc(OC)cc3)c(CC(=O)N(C(C)CC)C(C)CC)c2n1` (stereo not drawn) had a Ki of 14.4 nM.

Take `CCc1cc(CC)n2nc(-c3ccc(OC)cc3)c(CC(=O)N(C)C)c2n1`: the affinity, expressed as Ki, was 37.6 nM.

In turn, `CCc1cc(CC)n2nc(-c3ccc(OC)cc3)c(CC(=O)N(CC)C(C)(C)C)c2n1` displayed a Ki of 59.1 nM.

For `CCCN(CCC)C(=O)Cc1c(-c2ccc(OC)cc2)nn2c(CC)cc(CC)nc12`, the Ki is 5.57 nM.

Compound `CCc1cc(CC)n2nc(-c3ccc(OC)cc3)c(CC(=O)N3CCCCC3)c2n1` had a Ki of 49.2 nM.

On to `CCc1cc(CC)n2nc(-c3ccc(OC)cc3)c(CC(=O)N(C(C)C)C(C)C)c2n1`, for which the Ki came out at 20 nM.

`CCc1cc(CC)n2nc(-c3ccc(OC)cc3)c(CC(=O)N(CC(C)C)CC(C)C)c2n1` yielded a Ki of 13.2 nM.

Compound `CCCCCN(CCCCC)C(=O)Cc1c(-c2ccc(OC)cc2)nn2c(CC)cc(CC)nc12` came in with an inhibition constant (Ki) of 2.17 nM.

On to `CCCCN(CCCC)C(=O)Cc1c(-c2ccc(OC)cc2)nn2c(CC)cc(CC)nc12`, for which the Ki was determined as 7.34 nM.

With `CCCCCCN(CCCCCC)C(=O)Cc1c(-c2ccc(OC)cc2)nn2c(CC)cc(CC)nc12`, the Ki came to 18.6 nM.

`CCc1cc(CC)n2nc(-c3ccc(OC)cc3)c(CC(=O)N3CCC3)c2n1` registered a Ki of 87.8 nM.

Take `CCc1cc(CC)n2nc(-c3ccc(OC)cc3)c(CC(=O)N(C)C(C)(C)C)c2n1`: the inhibition constant (Ki) was determined as 94.8 nM.

In turn, `CCc1cc(CC)n2nc(-c3ccc(OC)cc3)c(CC(=O)N(C)c3ccccc3)c2n1` displayed a Ki of 6.44 nM.

In turn, `CCc1cc(CC)n2nc(-c3ccc(OC)cc3)c(CC(=O)N3CCCC3)c2n1` returned a Ki of 127 nM.

Compound `CCc1cc(CC)n2nc(-c3ccc(OC)cc3)c(CC(=O)N(Cc3ccccc3)Cc3ccccc3)c2n1` displayed a Ki of 397 nM.

Tested on in another series: not listed separately
As to the kind of experiment: Fraction unbound in human plasma after 4.5 hrs by rapid equilibrium dialysis method.
Details: not given
The format is ADME, cell-free. In outline:
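Equilibrium dialysis of plasma against buffer. After dialysis, the buffer and plasma fractions were extracted and analysed by standard LC-MS to quantify the compound.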
(In general: Equilibrium dialysis compares concentrations on both sides of a semipermeable membrane.)
Turning to `CCc1cc(CC)n2nc(-c3ccc(OC)cc3)c(CC(=O)N(CC)CC)c2n1`, the Fu was 1.1%.

`CCc1cc(CC)n2nc(-c3ccc(OC)cc3)c(CC(=O)N(CC)c3ccccc3)c2n1` showed a Fu of 0.6%.

`CCCN(CCC)C(=O)Cc1c(-c2ccc(OC)cc2)nn2c(CC)cc(CC)nc12` came in with a Fu of 0.7%.

The compound `CCCCN(CCCC)C(=O)Cc1c(-c2ccc(OC)cc2)nn2c(CC)cc(CC)nc12` yielded a Fu of 0.3%.

In the case of `CCc1cc(CC)n2nc(-c3ccc(OC)cc3)c(CC(=O)N(C)C(C)(C)C)c2n1`, the Fu worked out at 1.3%.

`CCc1cc(CC)n2nc(-c3ccc(OC)cc3)c(CC(=O)N(C)c3ccccc3)c2n1` displayed a Fu of 1.1%.

Tested on in a further series: not listed separately
As to the kind of experiment: Lipophilicity, log P of the compound at pH 7.5 by HPLC method. Conditions: buffer. The format is physicochemical.
Broadly, the logP is a log measure of how a compound divides between an organic and an aqueous phase. Low values mean lower lipophilicity, high ones higher lipophilicity. The compound `CCc1cc(CC)n2nc(-c3ccc(OC)cc3)c(CC(=O)N(CC)c3ccccc3)c2n1` showed a logP of 3.27.

`CCc1cc(CC)n2nc(-c3ccc(OC)cc3)c(CC(=O)N(C(C)CC)C(C)CC)c2n1` (stereo not drawn) showed a logP of 3.75.

`CCc1cc(CC)n2nc(-c3ccc(OC)cc3)c(CC(=O)N(C)C)c2n1` showed a logP of 2.47.

`CCc1cc(CC)n2nc(-c3ccc(OC)cc3)c(CC(=O)N(CC)C(C)(C)C)c2n1` had a lipophilicity (logP) of 3.32.

`CCCN(CCC)C(=O)Cc1c(-c2ccc(OC)cc2)nn2c(CC)cc(CC)nc12`: the logP turned out to be 3.35.

`CCc1cc(CC)n2nc(-c3ccc(OC)cc3)c(CC(=O)N3CCCCC3)c2n1` came in with a logP of 2.96.

The compound `CCc1cc(CC)n2nc(-c3ccc(OC)cc3)c(CC(=O)N(C(C)C)C(C)C)c2n1` returned a logP of 3.26.

On to `CCc1cc(CC)n2nc(-c3ccc(OC)cc3)c(CC(=O)N(CC(C)C)CC(C)C)c2n1`, for which the logP came to 3.77.

With `CCCCCN(CCCCC)C(=O)Cc1c(-c2ccc(OC)cc2)nn2c(CC)cc(CC)nc12`, the logP was 4.29.

Turning to `CCCCN(CCCC)C(=O)Cc1c(-c2ccc(OC)cc2)nn2c(CC)cc(CC)nc12`, the lipophilicity (logP) was determined as 3.81.

As to `CCCCCCN(CCCCCC)C(=O)Cc1c(-c2ccc(OC)cc2)nn2c(CC)cc(CC)nc12`, the logP is on record as 4.78.

Turning to `CCc1cc(CC)n2nc(-c3ccc(OC)cc3)c(CC(=O)N3CCC3)c2n1`, the log partition coefficient (logP) worked out at 2.58.

The compound `CCc1cc(CC)n2nc(-c3ccc(OC)cc3)c(CC(=O)N(C)C(C)(C)C)c2n1` displayed a logP of 3.13.

For `CCc1cc(CC)n2nc(-c3ccc(OC)cc3)c(CC(=O)N(C)c3ccccc3)c2n1`, the lipophilicity (logP) is on record as 3.11.

Turning to `CCc1cc(CC)n2nc(-c3ccc(OC)cc3)c(CC(=O)N3CCCC3)c2n1`, the logP was found to be 2.72.

`CCc1cc(CC)n2nc(-c3ccc(OC)cc3)c(CC(=O)N(Cc3ccccc3)Cc3ccccc3)c2n1` came in with a logP of 3.73.
